Experimental data: ChEMBL document CHEMBL2417423, “Synthesis and antifungal activities of miltefosine analogs” (Bioorg Med Chem Lett, 2013)
≈ marks a conversion by molar mass, not a printed value. Calls of active or inactive are those of the source. No cut-off for these calls is given here.

Tests used:
Pichia kudriavzevii [1] = assay: Antifungal activity against Candida krusei ATCC 6258 after 48 hrs; format: functional; details: ATCC 6258, 48 h
Procedure, shortened: (§1)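 MIC is the lowest concentration with no detectable growth. MFC: 5 μL from each clear well moved to agar at 35°C, 48 h for Candida spp. and A. fumigatus, 72 h for C. neoformans; lowest concentration that kills. Values are means of three independent experiments (two for one analog).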

Nakaseomyces glabratus [2] = assay: Antifungal activity against Candida glabrata ATCC 90030 after 48 hrs by spectrophotometry; format: functional; details: ATCC 90030, 48 h; procedure, shortened: as §1
Nakaseomyces glabratus [3] = assay: Antifungal activity against Candida glabrata ATCC 90030 after 48 hrs; format: functional; details: ATCC 90030, 48 h; procedure, shortened: as §1
Aspergillus fumigatus [4] = assay: Antifungal activity against Aspergillus fumigatus ATCC 90906 after 48 hrs; format: functional; details: ATCC 90906, 48 h; procedure, shortened: as §1
Aspergillus fumigatus [5] = assay: Antifungal activity against Aspergillus fumigatus ATCC 90906 after 48 hrs by spectrophotometry; format: functional; details: ATCC 90906, 48 h; procedure, shortened: as §1
Candida albicans [6] = assay: Antifungal activity against Candida albicans ATCC 90028 after 48 hrs by spectrophotometry; format: functional; details: ATCC 90028, 48 h; procedure, shortened: as §1
Pichia kudriavzevii [7] = assay: Antifungal activity against Candida krusei ATCC 6258 after 48 hrs by spectrophotometry; format: functional; details: ATCC 6258, 48 h; procedure, shortened: as §1
Candida albicans [8] = assay: Antifungal activity against Candida albicans ATCC 90028 after 48 hrs; format: functional; details: ATCC 90028, 48 h; procedure, shortened: as §1
HepG2 = assay: Cytotoxicity against human HepG2 cells after 48 hrs by neutral red; format: cell-based; details: HepG2, 48 h
Vero = assay: Cytotoxicity against african green monkey Vero cells after 48 hrs by neutral red; format: cell-based; details: Chlorocebus sabaeus
Cryptococcus neoformans [9] = assay: Antifungal activity against Cryptococcus neoformans ATCC 90113 after 72 hrs; format: functional; details: ATCC 90113, 72 h; procedure, shortened: as §1
Candida albicans [10] = assay: Antifungal activity against Candida albicans SC5314 infected in CD-1 mouse assessed as host survival at 5 mg/kg, po administered 4, 24, 48, 72, and 96 hrs post inoculation measured up to 12 days relative to control; format: functional, organism-based; set-up: dose 5 mg/kg
Procedure, shortened: (§2)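 Male CD1 mice, 6-7 weeks old, five per group, infected by tail-vein injection of 1 × 10^6 C. albicans SC5314 cells. Dosed intraperitoneally or orally at 4, 24, 48, 72 and 96 h post inoculation; PBS-treated controls. Survival followed for 12 days and compared by Log-rank test.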

Candida albicans [11] = assay: Antifungal activity against Candida albicans SC5314 infected in CD-1 mouse assessed as host survival at 1 mg/kg, ip administered 4, 24, 48, 72, and 96 hrs post inoculation measured up to […] relative to control; format: functional, organism-based; set-up: dose 1 mg/kg
Candida albicans [12] = assay: Antifungal activity against Candida albicans SC5314 infected in CD-1 mouse assessed as host survival at 25 mg/kg, po administered 4, 24, 48, 72, and 96 hrs post inoculation measured up to 12 days relative to control; format: functional, organism-based; set-up: dose 25 mg/kg; procedure, shortened: as §2
Candida albicans [13] = assay: Antifungal activity against Candida albicans SC5314 infected in CD-1 mouse assessed as host survival at 5 mg/kg, ip administered 4, 24, 48, 72, and 96 hrs post inoculation measured up to 8 days relative to control; format: functional, organism-based; set-up: dose 5 mg/kg
[14] = Cytotoxicity against pig LLC-PK11 cells after 48 hrs by neutral red; format: cell-based; details: Sus scrofa, LLC-PK11, 48 h
Cryptococcus neoformans [15] = assay: Antifungal activity against Cryptococcus neoformans ATCC 90113 after 72 hrs by spectrophotometry; format: functional; details: ATCC 90113, 72 h; procedure, shortened: as §1
Pichia kudriavzevii [16] = assay: Antifungal activity against Candida krusei ATCC 6258 at 20 ug/ml after 48 hrs; format: functional, organism-based
Aspergillus fumigatus [17] = assay: Antifungal activity against Aspergillus fumigatus ATCC 90906 at 20 ug/ml after 48 hrs; format: functional, organism-based
Cryptococcus neoformans [18] = assay: Antifungal activity against Cryptococcus neoformans ATCC 90113 at 20 ug/ml after 72 hrs; format: functional, organism-based
Cryptococcus neoformans [19] = assay: Antifungal activity against Cryptococcus neoformans ATCC 90113 at 20 ug/ml after 72 hrs by spectrophotometry; format: functional, organism-based
Candida albicans [20] = assay: Antifungal activity against Candida albicans ATCC 90028 at 20 ug/ml after 48 hrs; format: functional, organism-based
Aspergillus fumigatus [21] = assay: Antifungal activity against Aspergillus fumigatus ATCC 90906 at 20 ug/ml after 48 hrs by spectrophotometry; format: functional, organism-based
Pichia kudriavzevii [22] = assay: Antifungal activity against Candida krusei ATCC 6258 at 20 ug/ml after 48 hrs by spectrophotometry; format: functional, organism-based
Candida albicans [23] = assay: Antifungal activity against Candida albicans ATCC 90028 at 20 ug/ml after 48 hrs by spectrophotometry; format: functional, organism-based
Leishmania donovani = assay: Antileishmanial activity against Leishmania donovani in ip dosed mouse model of leishamniasis; format: functional

| SMILES | MFC (Pichia kudriavzevii [1]) [µg/mL] | MIC (Nakaseomyces glabratus [2]) [µg/mL] | MFC (Nakaseomyces glabratus [3]) [µg/mL] | MFC (Aspergillus fumigatus [4]) [µg/mL] | MIC (Aspergillus fumigatus [5]) [µg/mL] | MIC (Candida albicans [6]) [µg/mL] | MIC (Pichia kudriavzevii [7]) [µg/mL] | MFC (Candida albicans [8]) [µg/mL] | IC50 (HepG2) [µg/mL] | IC50 (Vero) [µg/mL] | MFC (Cryptococcus neoformans [9]) [µg/mL] | IC50 [14] [µg/mL] | MIC (Cryptococcus neoformans [15]) [µg/mL] | Activity (Pichia kudriavzevii [16]) | Activity (Cryptococcus neoformans [18]) | Activity (Cryptococcus neoformans [19]) | Activity (Candida albicans [20]) | Activity (Pichia kudriavzevii [22]) | Activity (Candida albicans [23]) | other results |
| --- | --- | --- | --- | --- | --- | --- | --- | --- | --- | --- | --- | --- | --- | --- | --- | --- | --- | --- | --- | --- |
| C[C@@H]1[C@H](O)[C@@H](C)/C=C/C=C/C=C/C=C/C=C/C=C/C=C/[C@H](O[C@@H]2O[C@H](C)[C@@H](O)[C@H](N)[C@@H]2O)C[C@@H]2O[C@](O)(C[C@@H](O)C[C@@H](O)[C@H](O)CC[C@@H](O)C[C@@H](O)CC(=O)O[C@H]1C)C[C@H](O)[C@H]2C(=O)O [AMPHOTERICIN B] | 1.7 (≈ 1.84 µM) | 1.3 (≈ 1.41 µM) | 1.5 (≈ 1.62 µM) | 5 (≈ 5.41 µM) | 2.5 (≈ 2.71 µM) | 0.9 (≈ 0.974 µM) | 1.7 (≈ 1.84 µM) | 1 (≈ 1.08 µM) |  |  |  |  |  |  |  |  |  |  |  |  |
| CCCCCCCCCCCCCCCCOP(=O)([O-])OCC[N+](C)(C)Cc1ccccc1 | 15 (≈ 31 µM) | 3.3 (≈ 6.82 µM) | 3.3 (≈ 6.82 µM) | 2.5 (≈ 5.17 µM) | 2.5 (≈ 5.17 µM) | 2.5 (≈ 5.17 µM) | 5 (≈ 10.3 µM) | 2.5 (≈ 5.17 µM) | > 25 | > 25 | 3.3 (≈ 6.82 µM) | 4.8 (≈ 9.92 µM) | 3.3 (≈ 6.82 µM) |  |  |  |  |  |  | Activity (Candida albicans [10]): inactive; Activity (Candida albicans [11]): inactive; Activity (Candida albicans [12]): inactive; Activity (Candida albicans [13]): inactive |
| CCCCCCCCCCCCCCCCOP(=O)([O-])OCC[N+](C)(C)Cc1ccc(OC)cc1 | 3.3 (≈ 6.42 µM) | 2.5 (≈ 4.87 µM) | 3.3 (≈ 6.42 µM) | 7.5 (≈ 14.6 µM) | 2.5 (≈ 4.87 µM) | 4.2 (≈ 8.18 µM) | 2 (≈ 3.89 µM) | 4.2 (≈ 8.18 µM) | 12.9 (≈ 25.1 µM) | > 25 | 4.2 (≈ 8.18 µM) | 1.9 (≈ 3.7 µM) | 4.2 (≈ 8.18 µM) |  |  |  |  |  |  |  |
| C=CC[N+](C)(C)CCOP(=O)([O-])OCCCCCCCCCCCCCCCC |  | 16.6 (≈ 38.3 µM) | 16.6 (≈ 38.3 µM) |  |  |  |  |  | 13.2 (≈ 30.4 µM) | > 25 |  | 4.1 (≈ 9.46 µM) |  | inactive | inactive | inactive | inactive | inactive | inactive | Activity (Aspergillus fumigatus [17]): inactive; Activity (Aspergillus fumigatus [21]): inactive |
| CCCCCCCCCCCCCCCCOP(=O)([O-])OCC[N+](C)(C)Cc1ccc(Br)cc1 |  | 10.8 (≈ 19.2 µM) | 10.8 (≈ 19.2 µM) | 20 (≈ 35.6 µM) | 20 (≈ 35.6 µM) |  |  |  | 21.3 (≈ 37.9 µM) | > 25 |  | 5.5 (≈ 9.78 µM) |  | inactive | inactive | inactive | inactive | inactive | inactive |  |
| CCCCCCCCCCCCCCOP(=O)([O-])OCC[N+](C)(C)Cc1ccccc1 | 10 (≈ 21.9 µM) | 8.3 (≈ 18.2 µM) | 8.3 (≈ 18.2 µM) |  | 10 (≈ 21.9 µM) | 6.7 (≈ 14.7 µM) | 10 (≈ 21.9 µM) | 8.3 (≈ 18.2 µM) | > 25 | > 25 | 3.3 (≈ 7.24 µM) | 10.8 (≈ 23.7 µM) | 3.3 (≈ 7.24 µM) |  |  |  |  |  |  |  |
| CCCCCCCCCCCCCCCCCCOP(=O)([O-])OCC[N+](C)(C)Cc1ccccc1 |  | 4.2 (≈ 8.21 µM) | 4.2 (≈ 8.21 µM) |  |  |  |  |  | 13 (≈ 25.4 µM) | > 25 |  | 4.7 (≈ 9.18 µM) |  | inactive | inactive | inactive | inactive | inactive | inactive | Activity (Aspergillus fumigatus [17]): inactive; Activity (Aspergillus fumigatus [21]): inactive |
| COc1cccc2c1C(=O)c1c(O)c3c(c(O)c1C2=O)C[C@@](O)(C(=O)CO)C[C@@H]3O[C@H]1C[C@H](N)[C@H](O)[C@H](C)O1 [DOXORUBICIN] |  |  |  |  |  |  |  |  | 0.9 (≈ 1.66 µM) | > 5 |  | 0.7 (≈ 1.29 µM) |  |  |  |  |  |  |  |  |
| CCCCCCCCCCCCCCCCOP(=O)([O-])OCC[N+](C)(C)C [MILTEFOSINE] | 3.3 (≈ 8.1 µM) | 3.3 (≈ 8.1 µM) | 4.2 (≈ 10.3 µM) | 9.2 (≈ 22.6 µM) | 2.9 (≈ 7.12 µM) | 2.5 (≈ 6.13 µM) | 2.5 (≈ 6.13 µM) | 2.5 (≈ 6.13 µM) | > 25 | > 25 | 2.1 (≈ 5.15 µM) | 2.7 (≈ 6.62 µM) | 2.1 (≈ 5.15 µM) |  |  |  |  |  |  | ED50 (Leishmania donovani): 7.72 mg/kg; Activity (Candida albicans [13]): inactive |
| CCCCCCCCCCCCCCCCOP(=O)([O-])OCC[N+](C)(C)Cc1ccc(Cl)cc1 |  | 11.2 (≈ 21.6 µM) | 11.2 (≈ 21.6 µM) | 12.5 (≈ 24.1 µM) | 12.5 (≈ 24.1 µM) |  |  |  | 21 (≈ 40.5 µM) | > 25 |  | 3.2 (≈ 6.18 µM) |  | inactive | inactive | inactive | inactive | inactive | inactive |  |
| CCCCCCCCCCCCCCCCOP(=O)([O-])OCC[N+](C)(C)Cc1ccc([N+](=O)[O-])cc1 | 3.3 (≈ 6.24 µM) | 2.5 (≈ 4.73 µM) | 2.5 (≈ 4.73 µM) | 7.5 (≈ 14.2 µM) | 2.5 (≈ 4.73 µM) | 2.5 (≈ 4.73 µM) | 2.5 (≈ 4.73 µM) | 2.5 (≈ 4.73 µM) | 11.5 (≈ 21.8 µM) | > 25 | 2.5 (≈ 4.73 µM) | 1.6 (≈ 3.03 µM) | 2.5 (≈ 4.73 µM) |  |  |  |  |  |  |  |
| CCCCCCCCCCCCCCCCOP(=O)([O-])OCC[N+](C)(C)C/C=C/c1ccccc1 | 3.3 (≈ 6.47 µM) | 2.5 (≈ 4.9 µM) | 3.3 (≈ 6.47 µM) | 5 (≈ 9.81 µM) | 2.5 (≈ 4.9 µM) |  | 3.3 (≈ 6.47 µM) |  | 19.6 (≈ 38.5 µM) | > 25 |  | 2.1 (≈ 4.12 µM) |  |  | inactive | inactive | inactive |  | inactive |  |
